Source: PubChem BioAssay (Sanford-Burnham Center for Chemical Genomics)
Compounds with a hit are over-represented: about 1.5% of the library has one in this group of screens.
PPC-1+TRAIL kill – compounds killing PPC-1 cancer cells with TRAIL present, primary screen, TRAIL potentiator project, ATPLite luminescence, uHTS; PPC-1 cells + TRAIL, ATPLite viability luminescence; cell killing (% activity), % at 4 µM or 5 µM; actives 0.41% (n = 220,000); AID 1443, 2008;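 active = cell killing above 50% in the first pass at 4 µM, then a duplicate retest at 5 µM averaging 50% or more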;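 also: plate controls were cells with TRAIL plus DMSO for no effect and medium-only wells lacking cells for full effect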
FLuc inh counter – firefly luciferase enzyme inhibitors, primary screen, artefact control for luciferase-based inhibitor screens, biochemical, luminescence, ATPLite; 10 min; actives 1.5% (n = 200,000); inhibition, % at 10 µM; Luciferin 4-monooxygenase (Photinus pyralis), P08659;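 active = inhibition above about 50% when tested at 10 µM, limit read from the data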
Target sequence (P08659 whole entry, looked up): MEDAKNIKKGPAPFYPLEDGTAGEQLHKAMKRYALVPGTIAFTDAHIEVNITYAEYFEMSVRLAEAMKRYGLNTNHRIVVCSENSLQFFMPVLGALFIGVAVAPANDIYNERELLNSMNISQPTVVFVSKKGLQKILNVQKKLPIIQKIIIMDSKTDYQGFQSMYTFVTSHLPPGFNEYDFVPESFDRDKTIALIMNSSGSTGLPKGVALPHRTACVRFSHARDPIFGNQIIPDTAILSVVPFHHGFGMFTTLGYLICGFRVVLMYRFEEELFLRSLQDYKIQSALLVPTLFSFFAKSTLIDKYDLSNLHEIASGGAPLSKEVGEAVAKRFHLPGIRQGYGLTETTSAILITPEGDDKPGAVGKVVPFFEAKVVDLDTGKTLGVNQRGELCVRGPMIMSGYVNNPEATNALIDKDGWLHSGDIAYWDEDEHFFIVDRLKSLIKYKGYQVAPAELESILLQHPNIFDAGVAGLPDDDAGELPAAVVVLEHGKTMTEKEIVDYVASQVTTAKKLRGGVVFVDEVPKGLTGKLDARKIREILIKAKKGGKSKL
FLuc stim CS – FLuc activators, initial screening, artefact control for FLuc-dependent activation tests, biochemical, ATPlite luminescence. ATPlite luciferase biochemical, 10 min; 0 = ATP-free wells, 1 = DMSO control. Luciferin 4-monooxygenase (Photinus pyralis), P08659. activation factor at 10 µM. 200,000 tested, under 10 active;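 active = luciferase activation factor, scaled between plate controls, of at least 2 with compound at 10 µM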
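Assay system – cell-free luciferase reagent · Medium – PBS-based ATP solution · Dosing – test compounds dosed from 2 mM stocks in 100% DMSO · Timing – 10 min, room temperature · Technique – light output (luminescence) · Measure – luminescence gain marking luciferase activators · Controls – No-ATP low control, compound-free enzyme-plus-ATP high control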
TRAIL sens C8 – viability loss with TRAIL in NB7+C8 cells, primary screen, TRAIL sensitizer project, cell-based, ATPlite luminescence. AID 624354, 2012. inhibition (viability loss, TRAIL sensitization), % at 10 µM. actives 1% (n = 360,000);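 active = compounds causing at least 50% loss of cell viability in the single-dose screen, relative to plate controls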
* = called active by the depositor; . = no result shown.

SMILES	PPC-1+TRAIL kill	FLuc inh counter	FLuc stim CS	TRAIL sens C8
CCOC(=O)c1sc(NC(=S)NC(=O)c2ccccc2)nc1C	8	37	0.6	12
CCn1nnc(NC(=O)c2sc3ccccc3c2Cl)n1	50	67*	0.3	34
CCOC(=O)c1c(C)nc2c(c1-c1cc(OC)ccc1OC)C(=O)c1ccccc1-2	-4	-5	1.1	68*
Nc1c(C(=O)Nc2cccc(C(=O)O)c2)sc2nc3c(cc12)CCCC3	.	.	.	82*
C=CCOc1ccccc1CN1CCN(CCc2ccccc2)C(CCO)C1 (configuration not stated)	.	.	.	-1
CC1CCCCN1S(=O)(=O)c1ccc(C(=O)N(CCCN(C)C)c2nc3ccc(Br)cc3s2)cc1 (configuration not stated)	.	.	.	55*
COc1ccc(CCC(=O)Nc2ccc(Cn3ccnc3)cc2)cc1	.	.	.	-15
Oc1c(C=Nc2cccnc2)sc2ccccc12	27	70*	0.3	14
COC(=O)/C=C1\NCCNC1=O	-3	.	.	0
COc1ccc(C2C(C(C)=O)=C(O)C(=O)N2c2ccc(F)cc2)cc1 (configuration not stated)	.	.	.	-26
Cc1cccc(N(Cc2ccccc2)C(=O)CCl)c1	7	-12	1.1	96*
O=C(Nc1ccc2ccccc2c1)c1ccc(Cl)cc1Cl	41	.	.	61*
Cc1ccc(S(=O)(=O)Cc2ccc(C(=O)OCc3ccccc3)cc2)cc1	-2	-4	1	1
O=C(Nc1ccc(NC(=O)C2CC2)cn1)c1ccccc1Cl	5	24	0.8	7
O=C(NCCc1ccccc1)c1cnc2ccccn2c1=O	18	12	0.9	32
CCCCCCc1cc2cc(S(=O)(=O)c3ccc(F)c(Cl)c3)c(=O)oc2cc1O	7	-3	1	52*
CCCN(CCC)S(=O)(=O)c1ccc(Cl)c(OC)c1	8	-4	1	0
CCC(C(=O)O/N=C(\N)c1ccccc1)c1ccccc1 (configuration not stated)	11	6	0.9	71*
COc1nn(-c2ccccc2)c(=O)c(Cl)c1Cl	.	.	.	91*
Cc1cccc(-c2noc(-c3ccc4c(c3)OCO4)n2)c1	34	82*	0.2	61*
CC(=O)c1cnc2c(-c3ccc(Cl)cc3)cnn2c1C	10	-1	1	-3
CN(C(=S)NCCN1CCOCC1)C(c1ccccc1)c1ccccc1	10	-7	1.1	7
CCOC(=O)c1sc2nc3c(SCC(=O)O)cc(C(=O)c4ccccc4O)cn3c(=O)c2c1C	21	79*	0.2	53*
CCCCC(=O)OCC(=O)c1ccc(OCC)cc1	26	53*	0.5	0
CC1(C)CC(=O)C(C(=O)/C=C/c2ccco2)C(=O)C1	3	6	0.9	6
SMILES	PPC-1+TRAIL kill	FLuc inh counter	FLuc stim CS	TRAIL sens C8
NC1=NC(=Nc2ccccc2)c2ccccc21	36	-1	1	15
Oc1c(CN2CCCCC2)cc(Br)c2cccnc12	-9	2	1	51*
C#CCSc1nnc(-c2cc3c(C(F)(F)F)nn(C)c3s2)n1C	-6	0	1	89*
CN1CCc2c(sc(NC(=O)c3ccc4ccccc4c3)c2C(N)=O)C1	.	.	.	34
Cc1cccn2c(=O)c3cc(C(=O)NCCc4ccccc4)c(=N)n(Cc4ccco4)c3nc12	.	.	.	60*
O=c1cc(-c2c(F)c(F)c(F)c(F)c2F)oc2ccccc12	-2	-4	1	77*
Fc1ccccc1/C=C/c1ccc2ccccc2n1	39	87*	0.1	77*
COc1cccc(/C=N/Nc2cc(Cl)nc(C)n2)c1O	26	54*	0.5	9
COc1c(Cl)cnn(-c2ccccc2)c1=O	30	-20	1.2	-9
CCc1[nH]nc(C(=O)NC2CCCN(Cc3ccccc3F)C2)c1C (configuration not stated)	.	.	.	10
CC(/C=N/NC(=O)c1nn(C)c(C)c1Br)=C\c1ccccc1	54*	80*	0.2	57*
CC1Cc2cccc3c(O)c(C(=O)c4nn[nH]n4)c(=O)n1c23 (configuration not stated)	10	-4	1	17
CCOc1ccc2nc(N3C(=O)CNC3=S)sc2c1	42	.	.	59*
Cc1cccc(NC(=O)c2ccc3c(Cl)c4c(nc3c2)CCCC4)n1	36	81*	0.2	70*
COc1ccc(C(=O)O/N=C(\N)c2ccccn2)cc1	.	.	.	92*
CCOc1cccc(C(=O)Nc2ccc3[nH]ncc3c2)c1	.	.	.	62*
O=C(NCc1ccncc1)c1nc(-c2ccc(C(F)(F)F)cc2)no1	17	-4	1	12
Cc1nn(-c2ccccc2)c(N)c1N=Nc1ccccc1	11	10	0.9	29
OC[C@@H](O)C(O)[C@@H](O)CO (some centres not stated)	.	.	.	14
COc1ccc(OCc2cc(C(=O)N3CCCC(O)C3)no2)c2ccccc12 (configuration not stated)	.	.	.	19
COc1cc(/C=N/NC(=S)Nc2cccc(C(=O)O)c2)ccc1O	27	25	0.7	35
CC(=O)Oc1ccccc1C(=O)C=Cc1cccc([N+](=O)[O-])c1	.	.	.	65*
O=C(Nc1ccc(-c2nc3ccccc3o2)cc1)c1ccc(N2CCOCC2)c([N+](=O)[O-])c1	5	-6	1.1	43
O=C(Nc1ccc(NC(=O)c2ccccc2F)cn1)c1ccco1	.	.	.	54*
O=C(Nc1ccccc1F)c1ccc2sc([C@H]3C[C@H](O)[C@@H](CO)O3)nc2c1	.	.	.	-1
SMILES	PPC-1+TRAIL kill	FLuc inh counter	FLuc stim CS	TRAIL sens C8
NS(=O)(=O)c1ccc(NC2=CC(=O)C(=O)c3ccccc32)cc1	.	.	.	64*
Oc1cccc2ccc(Nc3ccccn3)nc12	-4	5	0.9	83*
C[C@H](CO)N1C[C@H](C)[C@@H](CN(C)C(=O)NC2CCCCC2)Oc2c(NS(=O)(=O)c3ccc(F)cc3)cccc2C1=O	.	.	.	-10
CC1CN(C(=O)c2cc(S(=O)(=O)N(C)c3ccc(F)cc3)ccc2Cl)CC(C)O1 (configuration not stated)	.	.	.	-12
C/C(=C\C(=O)c1ccc(C)o1)Nc1ccc2c(c1)OCO2	5	52*	0.5	10
COC(=O)c1ccc(C2=NOC(C)(c3nnc(Cc4ccccc4)o3)C2)cc1 (configuration not stated)	.	.	.	-13
COc1ccc(NC(=O)Nc2ccc3[nH]ccc3c2)cc1	.	.	.	21
O=C(NCCc1csc(-c2cccnc2)n1)c1cccs1	.	2	1	-6
O=C(CC[C@H]1O[C@@H](n2cnc3c(NC(=O)c4ccccc4)ncnc32)[C@H](O)[C@@H]1O)NCC1CCCO1 (some centres not stated)	.	.	.	10
Cc1ccccc1Nc1nnc(SCC2CCCCO2)s1 (configuration not stated)	40	60*	0.4	41
Cc1ccc(C2=NN(C(=O)CCl)C(c3cccs3)C2)o1 (configuration not stated)	-7	-1	1	95*
